# High-throughput results as filed in PubChem BioAssay.
# A selection: hits, their analogues and other compounds. The true share with any hit is near 6.5%.
# Candida biofilm: kills Candida albicans biofilms. C. albicans biofilm + clotrimazole, Alamar Blue. inhibition, % at 6 µM. 0.14% of 85,000 active;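 active = inhibition above 20%; inactive = inhibition below 20%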;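 note: preformed 24 hr biofilms exposed to compound for 48 hr; 0% = biofilm without compound and 100% = blank killed by clotrimazole plus chlorhexidine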
# Ecoli tolC: growth inhibitors of E. coli BW25113 tolC mutant. AID 573. growth inhibition, % at 10 µM (by protocol). OD615. 2.2% of 65,000 active;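 active = growth inhibition at or above a cutoff equal to the mean over every tested compound plus 3 SD, cut at about 60% in these data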;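 note: growth measured after 20 h incubation at 37 °C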
#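 Test system: E. coli BW25113 ΔtolC::kan bacteria; incubation: 37 °C, 20 h exposure; medium: LB broth supplemented with 50 µg/mL kanamycin; read-out basis: percent growth inhibition; signal: A615 absorbance measurement; compound: 10 µM final, single dose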
# E coli WT exp: blocks growth of wild type E. coli BW25113; OD600 absorbance; growth inhibition, % at 100 µM; 0.15% of 98,000 active;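 active = growth inhibition above about 50% at one test dose, limit read from the data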;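 note: growth measured after 20 h incubation at 37 °C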
# PostGolgi yeast: growth inhibition of a yeast mutant, post-Golgi transport screen. post-Golgi transport phenotypic cell assay. inhibition, % at 10 µM. 0.9% of 98,000 active. AID 739;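 note: yeast cells grown in 1536-well plates; yeast grown about 18 h at 30C before absorbance read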
# PostGolgi ctrl: growth of the yeast control strain, post-Golgi counter-screen; efflux-deficient yeast background strain, growth absorbance A615, 16 h; 5% of 98,000 active; inhibition, % at 10 µM
# Pyk2 oligo antag: blocks oligomerization of human Pyk2 in cells; Q14289; Q293 cells, Pyk2 FERM NanoBiT luminescence; hits give low values; 0.83% of 99,000 active; z-score (the deposit names both 25 µM and 10 µM); AID 1347419;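 active = Z-score of -3 or lower, scaled per plate to the spread of control and sample wells; inactive = z-score above -3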;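 note: negative z-score means lost luminescence so less FERM oligomerization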
# Target sequence (Q14289 whole entry, looked up): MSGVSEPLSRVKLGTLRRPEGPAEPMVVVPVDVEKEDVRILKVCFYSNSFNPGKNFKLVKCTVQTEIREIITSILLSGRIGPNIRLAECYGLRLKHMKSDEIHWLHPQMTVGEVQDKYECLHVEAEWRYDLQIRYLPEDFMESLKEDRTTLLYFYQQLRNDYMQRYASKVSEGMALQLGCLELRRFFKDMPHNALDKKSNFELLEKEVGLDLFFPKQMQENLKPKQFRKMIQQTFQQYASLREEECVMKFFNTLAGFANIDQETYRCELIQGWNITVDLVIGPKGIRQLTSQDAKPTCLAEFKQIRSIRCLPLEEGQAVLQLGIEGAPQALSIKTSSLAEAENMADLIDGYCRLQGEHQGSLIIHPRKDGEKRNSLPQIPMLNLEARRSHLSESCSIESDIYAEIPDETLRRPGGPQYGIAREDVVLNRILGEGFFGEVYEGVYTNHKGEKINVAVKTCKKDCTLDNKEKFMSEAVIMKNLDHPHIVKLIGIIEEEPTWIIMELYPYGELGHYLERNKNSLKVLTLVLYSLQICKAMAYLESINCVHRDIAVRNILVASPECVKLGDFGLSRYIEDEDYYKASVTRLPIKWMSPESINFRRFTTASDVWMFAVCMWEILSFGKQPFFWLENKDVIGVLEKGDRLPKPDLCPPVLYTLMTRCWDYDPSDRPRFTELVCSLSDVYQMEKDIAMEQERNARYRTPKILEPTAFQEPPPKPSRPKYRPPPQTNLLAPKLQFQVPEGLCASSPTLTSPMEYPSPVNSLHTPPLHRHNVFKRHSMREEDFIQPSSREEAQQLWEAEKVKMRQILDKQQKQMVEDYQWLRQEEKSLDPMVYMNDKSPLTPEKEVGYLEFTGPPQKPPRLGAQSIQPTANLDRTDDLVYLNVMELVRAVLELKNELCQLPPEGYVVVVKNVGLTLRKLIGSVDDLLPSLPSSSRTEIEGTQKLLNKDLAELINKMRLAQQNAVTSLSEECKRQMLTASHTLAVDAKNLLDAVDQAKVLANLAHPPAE
# Starred values were filed as active, the others as inactive; nt = not tested or not shown. Cut-off read from the data, not from the text of the source, unless noted: active = inhibition above about 30%; inactive = the rest.
SMILES,Candida biofilm,Ecoli tolC,E coli WT exp,PostGolgi yeast,PostGolgi ctrl,Pyk2 oligo antag
COc1ccc(/C=N/NC(=O)c2cccc([N+](=O)[O-])c2)cc1OC(=O)c1ccc(C)cc1,nt,nt,-7.0,-1.1,19.6,1.02
c1ccc(CCn2nnnc2C(c2cccnc2)N2CCN(c3nc4ccccc4s3)CC2)cc1 (stereo not drawn),nt,8.3,-12.0,42.6*,14.8,-3.05*
CCc1c(C)nc2cc(-c3cc(OC)cc(OC)c3)nn2c1N1CCCC1,6.8,74.7*,-29.0,0.6,43.3*,-0.91
CCCn1nnnc1NC(=O)c1ccc(C)cc1Cl,nt,nt,6.0,5.6,4.7,0.02
CCc1c(C)nc2cc(-c3ccc(OC)c(OC)c3)nn2c1N1CCCC1,8.4,9.6,-12.0,-4.2,31.8*,-1.09
CCOC(=O)Cn1nc(-c2ccc(Cl)cc2)ccc1=O,nt,2.6,-2.0,-4.0,36.5*,2.81
Oc1cccc2ccc(Nc3ccccn3)nc12,10.9,1.8,100.0*,1.9,14.6,-1.38
Cc1cccc(N(CC(=O)NCc2ccc3c(c2)OCO3)C(=O)CCC(=O)Nc2ccccn2)c1,nt,5.8,1.0,1.2,-1.1,-2.05
O=C(Nc1ccc(Cl)cc1C(=O)Nc1ccc(Br)cn1)c1ccco1,-1.9,40.3,-11.0,22.2,52.4*,-0.97
CCCS(=O)(=O)N1CCCC(C(=O)NCCCN(CC)c2cccc(C)c2)C1 (stereo not drawn),10.0,-8.8,-5.0,12.8,30.6*,0.09
O=C(Nc1nc(-c2ccccn2)cs1)C1COc2ccccc2O1 (stereo not drawn),12.6,100.0*,11.0,31.4*,38.9*,nt
CCCc1cc(=O)[nH]c(/N=C(/NC(=O)c2ccccc2)Nc2ccc3c(c2)OCCO3)n1,4.2,25.2,nt,nt,nt,nt
Cc1ccc2nc(N/N=C\c3ccc([N+](=O)[O-])o3)nc(-c3ccccc3)c2c1,8.7,nt,-25.0,107.6*,98.7*,-3.96*
CCOC(=O)c1ccc(NC(=O)c2ccc(CN3CCOCC3)cc2)cc1,6.2,-14.2,-2.0,94.1*,26.5,-0.97
CC(C)OC(=O)NCN1C(=O)C2C3C=CC(C3)C2C1=O (stereo not drawn),7.3,nt,-1.0,5.9,2.4,-0.77
CC(C)(C)c1cc2cccnc2n1Cc1cccc(Cl)c1,nt,nt,17.0,2.6,10.5,0.32
CCN(CC)c1ccc2cc(-c3nnc(-c4ccncc4)o3)c(=O)oc2c1,nt,6.7,-7.0,-0.6,51.0*,-2.35
CCc1ccc(OCC(=O)N(C)CCC#N)c(Br)c1,5.3,-15.5,0.0,-14.1,39.0*,0.06
FC(F)(F)c1cccc(-n2cccc2/C=N/n2cnnc2)c1,10.6,1.5,-3.0,-2.1,0.1,0.62
CC1(C)CC(=O)C2=C(C1)OC(N)=C(C#N)[C@@]21C(=O)N(CC(N)=O)c2ccccc21,nt,15.5,8.0,6.3,5.1,0.47
Cc1cc(N2C(=O)CC(N3CCN(C(c4ccccc4)c4ccccc4)CC3)C2=O)no1 (stereo not drawn),6.8,4.7,5.0,4.0,3.1,0.17
COCCn1nnnc1C(c1ccc(OC)c(OC)c1)N1CCN(c2nc3ccccc3s2)CC1 (stereo not drawn),5.0,10.7,nt,nt,nt,-3.37*
CCOC(=O)c1cnn(-c2cc(C(C)(C)C)nc3c(-c4ccccc4)c(C)nn23)c1N,5.8,nt,-16.0,-7.0,4.7,1.5
COc1cccc(-c2noc(-c3cccs3)n2)c1,6.4,94.4*,-8.0,-0.6,3.2,-0.7
CN(C)C=Nc1ncc2c3ccccc3n(CCN(C)C)c2c1C#N,-3.1,10.2,12.0,-9.9,25.3,-1.17
SMILES,Candida biofilm,Ecoli tolC,E coli WT exp,PostGolgi yeast,PostGolgi ctrl,Pyk2 oligo antag
COc1ccc(S(=O)(=O)N2CC3C4C=CC(C4)C3C2)cc1 (stereo not drawn),8.1,20.9,2.0,-5.7,46.8*,-0.18
Fc1ccc(NC(=S)Nc2ccc(F)c(Cl)c2)cc1Cl,nt,nt,89.0*,72.2*,65.2*,-1.57
COc1ccc(NC(=O)c2oc3ccccc3c2NC(=O)c2ccco2)cc1,2.5,39.8,-3.0,1.8,-4.1,-3.05*
O=C(NO)c1ccc(C(=O)N(C2CCCCC2)C2CCCCC2)cc1,6.9,17.1,5.0,101.9*,95.6*,-0.27
Cc1cc(Cl)ccc1OC(C)C(=O)NCCCCc1ccccc1 (stereo not drawn),nt,nt,8.0,-1.4,16.9,0.19
O=C(NCCc1ccncc1)Nc1ccccc1Cl,8.9,-14.5,29.0,0.8,-5.7,-0.03
CC(NC(=O)Cn1cnnn1)C12CC3CC(CC(C3)C1)C2 (stereo not drawn),10.5,-14.7,-1.0,17.5,14.0,0.55
C/C(=N\OC(=O)c1ccc(Cl)cc1)c1sc(-c2ccccc2)nc1C,nt,nt,-28.0,0.0,4.2,1.38
COc1cc(-c2nc(-c3cccc(C)c3)no2)cc(OC)c1OC,5.8,67.3*,nt,nt,nt,-1.48
Cn1ccnc1C(O)c1ccc(OCc2ccccc2)cc1 (stereo not drawn),7.0,12.2,15.0,-1.2,4.9,-0.07
COc1ccc(CN2CC(C(=O)NCCCN3CCCCCC3)CC2=O)cc1 (stereo not drawn),5.0,-16.4,2.0,-7.6,10.1,0.1
COc1ccc(C2c3c(ncn(CCN4CCOCC4)c3=N)Oc3ccc4ccccc4c32)cc1OC (stereo not drawn),4.2,nt,13.0,-0.3,-3.3,-2.17
Cc1nc(N)sc1-c1csc(Nc2ccc(Cl)cn2)n1,1.5,19.7,-9.0,-3.9,41.7*,0.42
COc1ccccc1NC(=O)N(Cc1ccco1)Cc1cc2cc(C)cc(C)c2[nH]c1=O,10.1,17.9,-4.0,-11.0,67.1*,-0.65
O=[N+]([O-])c1cc(Cl)cc(/C=N\Nc2ccccn2)c1O,nt,nt,22.0,80.0*,19.3,0.11
CCc1cc(C(c2ccc(F)cc2)N2CCOCC2)c(NC(=O)c2ccccc2)s1 (stereo not drawn),nt,nt,11.0,32.0*,11.4,1.16
COc1ccc(NC(=O)c2onc(C)c2Cl)cc1OC,12.2,nt,-2.0,2.2,33.8*,nt
O=C(NCc1ccc2c(c1)OCO2)c1cccc(S(=O)(=O)N2CCCCC2)c1,7.0,20.0,-21.0,6.6,30.9*,0.59
Cc1ccc(-c2nc3sc4c(c3c(=O)n2N)CCCC4)cc1,3.8,nt,5.0,2.5,23.5,-0.12
CCOC(=O)C(=Cc1ccc(OCc2ccc([N+](=O)[O-])cc2)c(OC)c1)C(=O)OCC,nt,nt,-2.0,-3.8,43.2*,-1.93
Brc1cccc(-c2n[nH]c(-c3ccccc3)n2)c1,9.7,97.5*,-6.0,11.1,42.9*,-0.68
C=CCc1c(C)nc(SC)nc1Nc1ccc(C(C)=O)cc1,9.2,21.7,-11.0,6.0,31.3*,-1.49
CC1CCc2c(C(=O)Oc3cccc(-n4cnnn4)c3)csc2C1 (stereo not drawn),1.7,68.9*,-19.0,10.2,25.8,0.63
Cc1c(NC(=O)CN2CCN(c3ccccc3)CC2)c(=O)n(-c2ccccc2)n1C,1.8,nt,-1.0,0.2,0.2,1.11
CCOC(=O)/C(=N/Nc1ccc(Cl)cc1)S(=O)(=O)c1ccc(Cl)cc1,10.8,nt,1.0,-4.9,0.5,-1.05
Cc1cc(C)cc(N=c2c([N+](=O)[O-])nn(-c3cccc(Cl)c3)n2O)c1,-0.2,nt,-3.0,5.8,27.6,-0.62
CC12C=CC3(O1)C(C(=O)N(c1ccccc1)C3C(=O)NC1CCCC1)C2C(N)=O (stereo not drawn),9.8,nt,nt,nt,nt,0.14
O=C(COc1ccc(Cl)cc1Cl)NCCC1=CCCCC1,nt,nt,10.0,-18.4,48.3*,0.09
C/C(=N/NC(=O)c1ccc(Br)o1)C(C)C,nt,nt,nt,nt,nt,0.11
CC(C)(C)c1ccc(-c2nc(-c3ccncc3)no2)cc1,0.9,nt,nt,nt,nt,0.73
